Reference: ChEMBL document CHEMBL1157184, “Hymenoic acid, a novel specific inhibitor of human DNA polymerase lambda from a fungus of Hymenochaetaceae sp” (Bioorg Med Chem, 2008)
The source made the active and inactive calls.

Columns and labels:
Homo sapiens [1] = organism: Homo sapiens; test: Inhibition of human topoisomerase type 2 at 200 uM
Summary of the method: (§1)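 Each enzyme (0.05 U) was incubated with 200 μM compound. Activity was expressed as a percentage of the activity without compound (100%). Means ± SEM of four independent experiments.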

Homo sapiens [2] = organism: Homo sapiens; test: Inhibition of human topoisomerase type 1 at 200 uM; summary of the method: as §1
[3] = biological target: T1, DNA polymerase alpha subunit B (Bos taurus) (UniProt Q58D13); test: Inhibition of calf DNA polymerase alpha at 200 uM
T1 sequence (whole entry): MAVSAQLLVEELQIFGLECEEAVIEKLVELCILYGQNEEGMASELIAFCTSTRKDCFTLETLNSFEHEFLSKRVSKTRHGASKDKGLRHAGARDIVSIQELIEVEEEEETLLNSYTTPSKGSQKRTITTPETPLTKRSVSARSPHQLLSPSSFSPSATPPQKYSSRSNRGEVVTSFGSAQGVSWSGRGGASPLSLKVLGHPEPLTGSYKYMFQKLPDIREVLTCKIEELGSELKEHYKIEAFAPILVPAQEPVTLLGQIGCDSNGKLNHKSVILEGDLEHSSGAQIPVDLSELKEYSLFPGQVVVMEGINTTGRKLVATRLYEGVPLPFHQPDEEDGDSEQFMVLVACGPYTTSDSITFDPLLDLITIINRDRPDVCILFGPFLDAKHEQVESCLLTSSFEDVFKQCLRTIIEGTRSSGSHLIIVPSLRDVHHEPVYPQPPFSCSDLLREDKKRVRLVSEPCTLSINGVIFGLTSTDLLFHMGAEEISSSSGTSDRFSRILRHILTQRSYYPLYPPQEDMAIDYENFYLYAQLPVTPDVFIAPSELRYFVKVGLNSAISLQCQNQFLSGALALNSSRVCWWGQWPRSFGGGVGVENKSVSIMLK
Summary of the method: (§2)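 Compound dissolved in DMSO and sonicated 30 s, then held with each polymerase (final 0.05 U) in 50 mM Tris-HCl pH 7.5, 1 mM DTT, 50% glycerol, 0.1 mM EDTA at 0 °C for 10 min. Reaction with poly(dA)/oligo(dT)12-18 and dTTP ran 60 min at 37 °C (Taq at 74 °C). Activity relative to no-compound control; means ± SEM, four independent experiments.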

Oncorhynchus masou = test: Inhibition of fish DNA polymerase delta at 200 uM; summary of the method: as §2
[4] = biological target: T2, DNA polymerase kappa (Homo sapiens) (UniProt Q9UBT6); test: Inhibition of human DNA polymerase kappa at 200 uM; summary of the method: as §2
T2 sequence (whole entry): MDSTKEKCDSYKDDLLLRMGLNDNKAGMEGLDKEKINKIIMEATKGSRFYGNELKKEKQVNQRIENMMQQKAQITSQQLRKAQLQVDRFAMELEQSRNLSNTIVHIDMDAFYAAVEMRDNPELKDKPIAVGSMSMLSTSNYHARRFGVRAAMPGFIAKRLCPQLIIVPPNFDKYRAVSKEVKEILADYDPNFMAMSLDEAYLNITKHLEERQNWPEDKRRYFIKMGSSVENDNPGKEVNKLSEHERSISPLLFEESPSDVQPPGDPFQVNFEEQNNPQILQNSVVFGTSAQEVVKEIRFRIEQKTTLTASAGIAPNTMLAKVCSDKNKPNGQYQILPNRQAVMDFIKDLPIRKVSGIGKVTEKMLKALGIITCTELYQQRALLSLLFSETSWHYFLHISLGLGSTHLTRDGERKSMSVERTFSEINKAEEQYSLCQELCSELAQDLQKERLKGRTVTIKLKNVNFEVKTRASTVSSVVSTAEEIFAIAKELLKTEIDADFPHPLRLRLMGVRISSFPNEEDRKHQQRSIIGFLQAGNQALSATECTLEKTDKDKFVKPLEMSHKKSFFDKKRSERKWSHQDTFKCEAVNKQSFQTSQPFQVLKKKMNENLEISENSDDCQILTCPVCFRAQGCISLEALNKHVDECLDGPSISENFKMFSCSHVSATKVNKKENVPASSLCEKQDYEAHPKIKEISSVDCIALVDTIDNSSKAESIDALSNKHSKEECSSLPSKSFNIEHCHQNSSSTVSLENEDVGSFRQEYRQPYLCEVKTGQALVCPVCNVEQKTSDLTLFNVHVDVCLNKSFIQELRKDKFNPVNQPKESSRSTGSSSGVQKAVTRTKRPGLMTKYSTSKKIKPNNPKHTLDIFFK

[5] = system: T7 RNA polymerase (Bacteriophage T7); test: Inhibition of T7 RNA polymerase at 200 uM
[6] = system: Brassica oleracea var. botrytis; test: Inhibition of cauliflower DNA polymerase epsilon at 200 uM; summary of the method: as §2
Drosophila melanogaster = test: Inhibition of fruit fly DNA polymerase beta at 200 uM; summary of the method: as §2
Mus musculus = organism: Mus musculus; test: Inhibition of mouse inosine 5-monophosphate dehydrogenase type 2 at 200 uM; summary of the method: as §1
[7] = biological target: T3, DNA polymerase iota (Homo sapiens) (UniProt Q9UNA4); test: Inhibition of human DNA polymerase iota at 200 uM; summary of the method: as §2
T3 sequence (whole entry): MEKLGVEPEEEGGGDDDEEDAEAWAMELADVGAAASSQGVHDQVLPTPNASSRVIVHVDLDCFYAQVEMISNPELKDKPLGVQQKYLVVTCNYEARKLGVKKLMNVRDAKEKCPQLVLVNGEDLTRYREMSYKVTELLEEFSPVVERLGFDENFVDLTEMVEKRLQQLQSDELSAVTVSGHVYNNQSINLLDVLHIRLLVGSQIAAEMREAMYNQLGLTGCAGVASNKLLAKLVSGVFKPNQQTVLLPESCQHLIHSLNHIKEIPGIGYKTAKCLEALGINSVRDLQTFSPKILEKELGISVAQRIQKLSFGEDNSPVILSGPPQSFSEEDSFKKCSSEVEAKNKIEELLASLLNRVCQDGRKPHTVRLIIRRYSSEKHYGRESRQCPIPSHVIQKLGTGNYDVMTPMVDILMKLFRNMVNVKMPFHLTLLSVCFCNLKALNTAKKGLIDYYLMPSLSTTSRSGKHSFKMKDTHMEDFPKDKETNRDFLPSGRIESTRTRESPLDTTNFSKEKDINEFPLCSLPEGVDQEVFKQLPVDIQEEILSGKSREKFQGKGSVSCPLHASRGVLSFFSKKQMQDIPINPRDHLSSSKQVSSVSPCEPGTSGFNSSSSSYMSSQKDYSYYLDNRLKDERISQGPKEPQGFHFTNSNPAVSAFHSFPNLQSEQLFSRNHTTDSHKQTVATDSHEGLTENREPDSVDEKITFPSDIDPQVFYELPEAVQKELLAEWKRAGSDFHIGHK

[8] = system: Human immunodeficiency virus; test: Inhibition of HIV reverse transcriptase at 200 uM
Escherichia coli = test: Inhibition of Escherichia coli T4 DNA polymerase at 200 uM; summary of the method: as §2
Homo sapiens [9] = organism: Homo sapiens; test: Inhibition of human DNA polymerase epsilon at 200 uM; summary of the method: as §2
Homo sapiens [10] = organism: Homo sapiens; test: Inhibition of human telomerse at 200 uM; summary of the method: as §1
Homo sapiens [11] = organism: Homo sapiens; test: Inhibition of human DNA polymerase gamma at 200 uM; summary of the method: as §2

Measured: Activity

C/C(=C\CC[C@H](C)C(=O)O)[C@H]1CC[C@H](C(=O)O)CC1
inactive: Homo sapiens [1] | Homo sapiens [2] | [3] | Oncorhynchus masou | [4] | [5] | [6] | Drosophila melanogaster | Mus musculus | [7] | [8] | Escherichia coli | Homo sapiens [9] | Homo sapiens [10] | Homo sapiens [11]
